Results on 1 molecule are retold here after ChEMBL document CHEMBL4665664, “Discovery of Orally Active Hydroxyethylamine Based SPPL2a Inhibitors” (ACS Med Chem Lett, 2019).

Structures are written as SMILES. Calls of active or inactive are those of the source. The rule behind the calls is not given here.

The nature of series [1]: Oral bioavailability in Balb/c mouse at 20 mg/kg by LC/MS/MS analysis. It is filed as ADME, organism-based. Particulars: in vivo. A digest of the protocol: (§1)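 Balb/c mice dosed 5 mg/kg i.v. and 20 mg/kg p.o. in PEG300/D5W (3:1); plasma concentration profile taken as mean of three animals; PK parameters derived from these profiles.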
Series [2] in a line: Drug uptake in mouse spleen at 100 mg/kg, po measured after 4 hrs by LC/MS/MS analysis. It is filed as ADME, organism-based. Particulars: read-out: Drug uptake. A digest of the protocol: (§2)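 Single oral dose of 10, 30 or 100 mg/kg in PEG300/D5W (3:1); total plasma and spleen concentrations measured at termination, 4 h post-dose; reported as means ± SEM.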
A short description of series [3]: Total plasma concentration in mouse at 30 mg/kg, po measured after 4 hrs by LC/MS/MS analysis. It is filed as ADME, organism-based. Summed up:
as §2

In series [4] the target is T1, Signal peptide peptidase-like 2A (Mus musculus) (UniProt Q9JJF9).
T1 sequence (whole entry): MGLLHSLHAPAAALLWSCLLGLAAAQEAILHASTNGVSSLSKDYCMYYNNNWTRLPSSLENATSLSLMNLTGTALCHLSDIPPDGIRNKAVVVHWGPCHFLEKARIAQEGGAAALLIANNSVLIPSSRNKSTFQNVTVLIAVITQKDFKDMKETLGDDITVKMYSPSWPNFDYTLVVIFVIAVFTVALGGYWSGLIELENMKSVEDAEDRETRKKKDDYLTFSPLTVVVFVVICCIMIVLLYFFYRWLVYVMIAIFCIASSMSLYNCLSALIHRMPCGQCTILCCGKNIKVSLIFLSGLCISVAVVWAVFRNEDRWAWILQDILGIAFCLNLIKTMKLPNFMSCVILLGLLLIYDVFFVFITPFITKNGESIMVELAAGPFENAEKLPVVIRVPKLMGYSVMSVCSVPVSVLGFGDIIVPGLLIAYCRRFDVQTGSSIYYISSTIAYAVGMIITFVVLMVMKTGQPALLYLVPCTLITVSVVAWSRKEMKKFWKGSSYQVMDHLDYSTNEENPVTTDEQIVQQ
The series is described as follows: Inhibition of SPPL2a in mouse whole blood assessed as […] in CD74/p8 NTF accumulation at 4 uM incubated for 5 hrs by flow cytometric analysis based assay. It counts as tissue-based.

Series [5] can be described thus: Half life in Balb/c mouse at 5 mg/kg, iv and 20 mg/kg, po by LC/MS/MS analysis. Particulars: in vivo. It is filed as ADME, organism-based. A digest of the protocol:
as §1

Series [6] is described as follows: Dose normalized AUC in Balb/c mouse at 20 mg/kg, po by LC/MS/MS analysis. It is filed as ADME, organism-based. Particulars: in vivo. A digest of the protocol:
as §1

Series [7] is described as follows: Total plasma concentration in mouse at 10 mg/kg, po measured after 4 hrs by LC/MS/MS analysis. It counts as ADME, organism-based. A digest of the protocol: as §2
Series [8] addresses T2, Signal peptide peptidase-like 2A (Mus musculus, UniProt Q9JJF9).
T2 sequence (Q9JJF9 whole entry): T1 sequence (whole entry)
Kind of series: Inhibition of SPPL2a in Balb/c mouse A20 cells assessed as […] in CD74/p8 NTF accumulation incubated for overnight by Western blot analysis. It counts as cell-based. Summed up:
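Endogenous CD74/p8 NTF processing in mouse B cell line A20 measured by quantitative Western blot; IC50 derived.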

Series [9] addresses T3, Signal peptide peptidase-like 2B (Homo sapiens, UniProt Q8TCT7).
T3 sequence (Q8TCT7 whole entry): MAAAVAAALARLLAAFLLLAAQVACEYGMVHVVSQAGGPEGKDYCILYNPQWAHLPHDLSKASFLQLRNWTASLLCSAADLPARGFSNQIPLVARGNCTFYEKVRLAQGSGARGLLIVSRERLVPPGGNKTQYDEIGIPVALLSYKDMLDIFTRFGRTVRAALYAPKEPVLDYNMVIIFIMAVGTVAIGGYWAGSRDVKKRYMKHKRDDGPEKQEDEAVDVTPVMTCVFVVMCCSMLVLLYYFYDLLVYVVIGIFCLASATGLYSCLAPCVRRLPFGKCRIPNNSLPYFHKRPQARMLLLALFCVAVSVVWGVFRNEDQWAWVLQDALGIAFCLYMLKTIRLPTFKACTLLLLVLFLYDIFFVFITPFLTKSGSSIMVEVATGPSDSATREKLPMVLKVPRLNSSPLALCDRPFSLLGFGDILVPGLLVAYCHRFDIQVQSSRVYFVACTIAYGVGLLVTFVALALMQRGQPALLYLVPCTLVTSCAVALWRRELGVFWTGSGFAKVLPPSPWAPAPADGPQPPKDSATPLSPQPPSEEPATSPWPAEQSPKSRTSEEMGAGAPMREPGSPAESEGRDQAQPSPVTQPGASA
The series is described as follows: Inhibition of SPPL2b in human U2OS cells cotransfected with EGFP-labeled TNFalpha (1 to 76 residues)-NTF incubated for 24 hrs by Hoechst staining based Cellomics ArrayScan analysis. It is filed as cell-based.

Series [10] concerns the target T2, Signal peptide peptidase-like 2A. Kind of series: Inhibition of mouse SPPL2a cotransfected with EGFP-NLP-fused TNFalpha (1 to 77 residues)-NTF incubated for 24 hrs by Hoechst staining based Cellomics ArrayScan analysis.
Series [11] can be described thus: Drug uptake in mouse spleen at 10 mg/kg, po measured after 4 hrs by LC/MS/MS analysis. It counts as ADME, organism-based. Particulars: read-out: Drug uptake. A digest of the protocol: as §2
The nature of series [12]: Drug uptake in mouse spleen at 30 mg/kg, po measured after 4 hrs by LC/MS/MS analysis. It is filed as ADME, organism-based. The following applies: read-out: Drug uptake. A digest of the protocol: as §2
Series [13] in a line: Total plasma concentration in mouse at 100 mg/kg, po measured after 4 hrs by LC/MS/MS analysis. It counts as ADME, organism-based. A digest of the protocol:
as §2

The target of the next series is Gamma-secretase. Kind of series: Inhibition of gamma-secretase (unknown origin) expressed in HEK293 cells cotransfected with Notch1-VP16-GAL4 fusion and Gal4 luciferase reporter plasmid incubated for 24 hrs by luciferase reporter gene assay luminescence assay. It is filed as cell-based, Homo sapiens.
The nature of series [14]: Volume of distribution in Balb/c mouse at 5 mg/kg, iv and 20 mg/kg, po by LC/MS/MS analysis. Particulars: in vivo. It is filed as ADME, organism-based. A digest of the protocol:
as §1

In series [1], `CC(C)(C)c1ccc(S(=O)(=O)N(C[C@H](O)[C@@H](N)c2ccc(OC(F)(F)F)cc2)C2CCC2)cc1` came in with a bioavailability of 35%. Further, the concentration at 4 h in series [2] worked out at 53.3 µM; in series [3] it was 250 nM; in [7] it was 120 nM; in series [11], 6 µM; in series [12] it was 12.7 µM; in series [13] it was 1170 nM. Further, the inhibition result in series [4] is “Active”. In addition, in series [5], the half-life was 300 min. Moreover, in [6], the AUC/dose was 282 nM·h. Moreover, the IC50 in series [8] turned out to be 150 nM; in [9], 270 nM; in series [10] it was 5 nM; at Gamma-secretase it was 1300 nM. In series [14], this molecule registered a Vd of 12.3 L/kg.
